From ChEMBL document CHEMBL1140720, “Novel prodrugs of tegafur that display improved anticancer activity and antiangiogenic properties” (J Med Chem, 2008)
Calls of active or inactive are those of the source. The calls are words filed in the database; no cut-off is given here.

Key:
HT-29 [1] = test: Anticancer activity against human HT29 cells after 72 hrs by Hoechst test; type: functional, cell-based; settings: HT-29, 72 h
How it was run: (§1)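 Cells seeded at 0.5–1 × 10^4/well for 24 h, then exposed in triplicate to a concentration titration for 72 h. Drug stock 0.5 M in DMSO, final DMSO ≤0.1%. Cells rinsed with PBS, fixed in 70% ethanol, and stained for DNA (Hoechst). IC50/IC90 taken from best-fit curves (linear or exponential) of % survival vs concentration, ≥3 independent experiments.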

[2] = Anticancer activity against human astrocytes cells after 72 hrs by Hoechst test; type: ADME, cell-based, Astrocyte; settings: for IC50: Homo sapiens, Astrocyte, 72 h; for IC90 at 72 h: human, human astrocytes; how it was run: as §1
U-251 = test: Anticancer activity against human U251 cells after 72 hrs by Hoechst test; type: functional, cell-based; how it was run: as §1
LS-1034 [3] = test: Anticancer activity against human LS1034 cells after 72 hrs in the presence of succinate by Hoechst test; type: functional, cell-based; settings: LS-1034, 72 h
How it was run: (§2)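 Same 72 h Hoechst viability titration, with or without co-addition of succinic acid at 2.5 mM. IC50 and IC90 derived from dose-response curves.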

BXPC-3 [4] = test: Anticancer activity against human BXPC3 cells after 72 hrs in the presence of succinate by Hoechst test; type: functional, cell-based; settings: BXPC-3, 72 h; how it was run: as §2
HT-29 [5] = test: Anticancer activity against human HT29 cells after 72 hrs in the presence of succinate by Hoechst test; type: functional, cell-based; settings: HT-29, 72 h; how it was run: as §2
CT26 [6] = test: Anticancer activity against mouse CT26 cells after 72 hrs in the presence of succinate by Hoechst test; type: functional, cell-based; settings: CT26, 72 h; how it was run: as §2
HT-29 [7] = test: Anticancer activity against human HT29 cells after 72 hrs in the presence of HMTA by Hoechst test; type: functional, cell-based; settings: HT-29, 72 h
How it was run: (§3)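 Same 72 h Hoechst viability titration, with or without co-addition of hexamethylenetetramine (HMTA) at 250 µM. IC50 and IC90 derived from dose-response curves.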

Mus musculus = test: Inhibition of HDAC in po dosed mouse 4T1 tumor implanted in BALB/c mouse assessed as histone acetylation level after 4 hrs; type: functional
How it was run: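 Balb/c mice carrying sc 4T1 tumors (5 × 10^4 cells implanted), dosed orally at 100 mg/kg once tumors reached 1.0 cm³. Tumors excised 4 h later and histones extracted; 5 µg protein run on 15% SDS gels. Western blot for acetyl-H4 (Lys-12), normalized to pan-H3; fold change versus untreated.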

HUVEC [8] = test: Antiangiogenic activity against HUVEC cells assessed as tube formation at 80 uM after 24 hrs; type: functional, cell-based; settings: Homo sapiens
How it was run: (§4)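 HUVEC (5 × 10^4 cells/well) seeded on a matrigel layer in supplemented EGM-2 medium. Test agent added at 80 µM, triplicate wells, incubated 3 to 24 h. Tube formation was visualized by light microscopy and photographed at ×40.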

HT-29 [9] = test: Antitumor activity against human HT29 xenografted CD1 mouse assessed as decrease in CEA level; type: functional
How it was run: (§5)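 Male nude CD1 mice implanted sc in the flank with HT-29 cells. Once tumors were palpable, oral dosing at 50 mg/kg (water vehicle), with vehicle-only controls; 14 controls, 12 per treated group. Tumors measured by caliper twice weekly, volume = (L × W²)/2. At the end, blood drawn for serum CEA.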

HUVEC [10] = test: Antiangiogenic activity against HUVEC cells assessed as tube formation at 80 uM after 8 hrs; type: functional, cell-based; settings: Homo sapiens; how it was run: as §4
BXPC-3 [11] = test: Anticancer activity against human BXPC3 cells after 72 hrs in the presence of HMTA by Hoechst test; type: functional, cell-based; settings: BXPC-3, 72 h; how it was run: as §3
HUVEC [12] = test: Antiangiogenic activity against HUVEC cells assessed as tube formation at 80 uM after 3 hrs; type: functional, cell-based; settings: Homo sapiens; how it was run: as §4
HT-29 [13] = test: Antitumor activity against human HT29 xenografted CD1 mouse at 50 mg/kg, po; type: functional, organism-based; set-up: dose 50 mg/kg; how it was run: as §5
CT26 [14] = test: Anticancer activity against mouse CT26 cells after 72 hrs in the presence of HMTA by Hoechst test; type: functional, cell-based; settings: CT26, 72 h; how it was run: as §3
HUVEC [15] = test: Effect on cell viability of HUVEC cells after 48 hrs; type: functional, cell-based; settings: Homo sapiens
How it was run: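 HUVEC grown at 37 °C, 5% CO2. Seeded in 96-well plates, then exposed to a concentration titration for 48 h. Viability read by Hoechst DNA fluorescence after ethanol fixation. IC50/IC90 from best-fit curves of ≥3 independent experiments.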

LS-1034 [16] = test: Anticancer activity against human LS1034 cells after 72 hrs in the presence of HMTA by Hoechst test; type: functional, cell-based; settings: LS-1034, 72 h; how it was run: as §3
[17] = Anticancer activity against human SK-ES cells after 72 hrs by Hoechst test; type: functional, cell-based; how it was run: as §1
[18] = Anticancer activity against mouse Pan02 cells after 72 hrs by Hoechst test; type: functional, cell-based; settings: Pan02, 72 h; how it was run: as §1
LS-1034 [19] = test: Anticancer activity against human LS1034 cells after 72 hrs in the presence of semicarbazide by Hoechst test; type: functional, cell-based; settings: LS-1034, 72 h
How it was run: (§6)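 Same 72 h Hoechst viability titration, run with or without co-addition of 500 µM semicarbazide as formaldehyde scavenger. IC50 and IC90 derived from dose-response curves.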

[20] = Anticancer activity against human MES-SA cells after 72 hrs by Hoechst test; type: functional, cell-based; how it was run: as §1
LS-1034 [21] = test: Anticancer activity against human LS1034 cells after 72 hrs by Hoechst test; type: functional, cell-based; settings: LS-1034, 72 h; how it was run: as §1
HT-29 [22] = test: Anticancer activity against human HT29 cells after 72 hrs in the presence of semicarbazide by Hoechst test; type: functional, cell-based; settings: HT-29, 72 h; how it was run: as §6
CT26 [23] = test: Anticancer activity against mouse CT26 cells after 72 hrs by Hoechst test; type: functional, cell-based; settings: CT26, 72 h; how it was run: as §1
[24] = Anticancer activity against human MES-SA DXS cells after 72 hrs by Hoechst test; type: functional, cell-based; how it was run: as §1
BXPC-3 [25] = test: Anticancer activity against human BXPC3 cells after 72 hrs in the presence of semicarbazide by Hoechst test; type: functional, cell-based; settings: BXPC-3, 72 h; how it was run: as §6
CT26 [26] = test: Anticancer activity against mouse CT26 cells after 72 hrs in the presence of semicarbazide by Hoechst test; type: functional, cell-based; settings: CT26, 72 h; how it was run: as §6
BXPC-3 [27] = test: Anticancer activity against human BXPC3 cells after 72 hrs by Hoechst test; type: functional, cell-based; settings: BXPC-3, 72 h; how it was run: as §1

CCOP(=O)(OCC)OCn1c(=O)c(F)cn(C2CCCO2)c1=O (centres undefined)
IC50 (HT-29 [1]): 19 µM
IC90 (HT-29 [1]): 80 µM
IC50 [2]: 832 µM
IC90 at 72 h [2]: 2790 µM
IC50 (U-251; Homo sapiens, U-251, 72 h): 73 µM
IC90 (U-251; Homo sapiens, U-251, 72 h): 287 µM

O=c1[nH]c(=O)n(C2CCCO2)cc1F (centres undefined) [TEGAFUR]
IC50 (LS-1034 [3]): 172 µM
IC90 (LS-1034 [3]): 617 µM
IC50 (BXPC-3 [4]): 154 µM
IC90 (BXPC-3 [4]): 719 µM
IC50 (HT-29 [5]): 158 µM
IC90 (HT-29 [5]): 644 µM
IC50 (CT26 [6]): 90 µM
IC90 (CT26 [6]): 311 µM
IC50 (HT-29 [7]): 158 µM
IC90 (HT-29 [7]): 612 µM
Activity (Mus musculus): 2
Activity (HUVEC [8]): inactive
Activity (HT-29 [9]): Active
Activity (HUVEC [10]): inactive
IC50 (BXPC-3 [11]): 145 µM
IC90 (BXPC-3 [11]): 654 µM
Activity (HUVEC [12]): inactive
Activity (HT-29 [13]): Active
IC50 (CT26 [14]): 107 µM
IC90 (CT26 [14]): 464 µM
IC50 (HUVEC [15]): 1000 µM
IC90 (HUVEC [15]): 3400 µM
IC50 (LS-1034 [16]): 193 µM
IC90 (LS-1034 [16]): 852 µM
IC50 [2]: 4290 µM
IC90 at 72 h [2]: 7680 µM
IC50 [17]: 174 µM
IC90 [17]: 531 µM
IC50 [18]: 179 µM
IC90 [18]: 637 µM
IC50 (U-251; Homo sapiens, U-251, 72 h): 384 µM
IC90 (U-251; Homo sapiens, U-251, 72 h): 1280 µM

O=c1c(F)cn(C2CCCO2)c(=O)n1CO (centres undefined)
IC50 (LS-1034 [19]): 132 µM
IC90 (LS-1034 [19]): 296 µM
IC50 [20]: 79 µM
IC50 (LS-1034 [21]): 84 µM
IC50 (HT-29 [22]): 164 µM
IC90 (HT-29 [22]): 303 µM
IC50 (CT26 [23]): 99 µM
IC90 (CT26 [23]): 170 µM
IC50 (HT-29 [1]): 67 µM
IC50 [24]: 63 µM
IC50 (HUVEC [15]): 70 µM
IC90 (HUVEC [15]): 120 µM
IC50 (BXPC-3 [25]): 160 µM
IC90 (BXPC-3 [25]): 460 µM
IC50 [2]: 187 µM
IC90 at 72 h [2]: 476 µM
IC50 (CT26 [26]): 132 µM
IC90 (CT26 [26]): 252 µM
IC50 [17]: 45 µM
IC90 [17]: 80 µM
IC50 [18]: 96 µM
IC90 [18]: 219 µM
IC50 (U-251; Homo sapiens, U-251, 72 h): 103 µM
IC90 (U-251; Homo sapiens, U-251, 72 h): 223 µM
IC50 (BXPC-3 [27]): 74 µM

CCCC(=O)OCn1c(=O)c(F)cn(C2CCCO2)c1=O (centres undefined)
IC50 (LS-1034 [19]): 34 µM
IC90 (LS-1034 [19]): 94 µM
IC50 [20]: 71 µM
IC50 (LS-1034 [21]): 42 µM
IC90 (LS-1034 [21]): 79 µM
Activity (Mus musculus): 2
IC50 (HT-29 [22]): 51 µM
IC90 (HT-29 [22]): 138 µM
Activity (HUVEC [8]): Active
Activity (HT-29 [9]): Active
IC50 (CT26 [23]): 27 µM
IC90 (CT26 [23]): 76 µM
IC50 (HT-29 [1]): 35 µM
IC90 (HT-29 [1]): 84 µM
Activity (HT-29 [13]): Active
IC50 [24]: 54 µM
IC50 (HUVEC [15]): 100 µM
IC90 (HUVEC [15]): 170 µM
IC50 (BXPC-3 [25]): 88 µM
IC90 (BXPC-3 [25]): 280 µM
IC50 [2]: 200 µM
IC90 at 72 h [2]: 323 µM
IC50 (CT26 [26]): 52 µM
IC90 (CT26 [26]): 105 µM
IC50 [17]: 47 µM
IC90 [17]: 81 µM
IC50 [18]: 46 µM
IC90 [18]: 149 µM
IC50 (U-251; Homo sapiens, U-251, 72 h): 55 µM
IC50 (U-251; u-251): 107 µM
IC50 (BXPC-3 [27]): 81 µM
